Assay outcomes from PubChem.
TRPC4 PAM = TRPC4 (mouse) allosteric potentiation; Q9QUQ5; HEK293 TRPC4beta/mu-opioid, DAMGO EC20, Fluo-4 Ca2+ flux; active compounds read high; B-score at 10 µM; hit rate 0.42% among 310,000;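 active means B-score of calcium response area above 5 SD of library B-scores, with initial fluorescence ratio within 5 SD of library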;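 further: B-score of integrated fluorescence ratio over time as area under calcium response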
Target sequence (Q9QUQ5 whole entry, looked up): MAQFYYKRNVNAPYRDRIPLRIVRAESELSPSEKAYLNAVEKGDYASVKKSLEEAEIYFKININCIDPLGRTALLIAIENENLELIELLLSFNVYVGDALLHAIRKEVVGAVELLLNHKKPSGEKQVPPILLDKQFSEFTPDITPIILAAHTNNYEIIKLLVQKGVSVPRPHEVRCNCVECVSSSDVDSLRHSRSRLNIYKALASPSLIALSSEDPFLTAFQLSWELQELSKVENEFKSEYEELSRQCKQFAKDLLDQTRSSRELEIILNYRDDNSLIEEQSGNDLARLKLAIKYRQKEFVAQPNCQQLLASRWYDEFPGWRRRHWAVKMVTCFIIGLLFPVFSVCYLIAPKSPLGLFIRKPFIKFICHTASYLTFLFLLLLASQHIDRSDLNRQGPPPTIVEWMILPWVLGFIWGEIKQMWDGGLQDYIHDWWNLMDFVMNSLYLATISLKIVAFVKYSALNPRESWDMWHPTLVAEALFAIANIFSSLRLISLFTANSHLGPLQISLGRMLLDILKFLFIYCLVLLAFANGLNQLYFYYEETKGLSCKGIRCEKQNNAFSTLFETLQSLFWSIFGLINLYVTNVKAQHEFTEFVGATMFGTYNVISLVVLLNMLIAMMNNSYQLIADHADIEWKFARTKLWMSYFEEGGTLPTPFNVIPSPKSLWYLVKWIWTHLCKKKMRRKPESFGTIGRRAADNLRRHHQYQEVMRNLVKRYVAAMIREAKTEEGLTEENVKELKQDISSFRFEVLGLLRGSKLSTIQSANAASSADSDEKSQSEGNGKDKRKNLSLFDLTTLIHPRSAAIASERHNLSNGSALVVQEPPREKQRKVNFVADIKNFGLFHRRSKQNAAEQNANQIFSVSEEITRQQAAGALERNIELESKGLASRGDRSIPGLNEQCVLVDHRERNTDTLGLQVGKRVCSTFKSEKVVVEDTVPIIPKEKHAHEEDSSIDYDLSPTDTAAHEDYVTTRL
TRPC6 act = activates the mouse TRPC6 cation channel; Q61143; HEK293-TRPC6 membrane potential dye fluorescence; active compounds read high; B-score at 10 µM; hit rate 0.13% among 310,000;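 active means B-score of the integrated fluorescence ratio above library mean plus 3 SD, and starting fluorescence ratio within library mean plus 5 SD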;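 further: higher score means more depolarization so channel activation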
TRPC4 act = TRPC4 (mouse) channel activation; HEK293 TRPC4beta/mu-opioid, Fluo4 calcium fluorescence; active compounds read high; Q9QUQ5; hit rate 0.49% among 310,000; B-score at 10 µM;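 active means B-score above 5 SD of library B-scores, and initial fluorescence ratio not above library mean plus 5 SD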;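 further: positive B-score marks a calcium rise read as TRPC4 activation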
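Assay system – TRPC4beta and mu-opioid receptor HEK293 stable cells · Measured by – Fluo4 fluorescence, kinetic · Schedule – dye loading 45 min room temperature, 110 s kinetic read · Read-out – B-scored integrated calcium fluorescence ratio · Controls – buffer and maximal DAMGO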
TRPC4 block = blocks the mouse TRPC4 cation channel; B-score at 10 µM; Q9QUQ5; hit rate 0.39% among 300,000; HEK293 TRPC4beta/mu-opioid, DAMGO-evoked Fluo4 calcium flux; active compounds read low; AID 2247;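 active means B-score over 3 SD under the library average, no early fluorescence shift, positive overall ratio signal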
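Material: HEK293 cells with stable TRPC4beta plus mu-opioid receptor expression / Probe or stimulus: DAMGO in two steps, submaximal then maximal / Compound: single concentration per test compound / Technique: kinetic Fluo4 fluorescence imaging of calcium influx / Read-out: per-well B score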
TRPC6 inhibitor = inhibitors of mouse TRPC6 channel; Q61143; HEK293-TRPC6, membrane potential dye, ACh-evoked depolarization; active compounds read low; B-score at 10 µM; hit rate 1.1% among 310,000; AID 2553;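 active means B-score under library mean minus 3 SD, initial fluorescence not abnormally high, positive integrated signal ratio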;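 further: B-score derived from integrated fluorescence ratio over the kinetic read; more negative B-score means stronger inhibition of depolarization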
An asterisk follows results filed as active; i = inactive. A selection: hits, their analogues and other compounds. The true share with any hit is near 2.3%.

SMILES	TRPC4 PAM	TRPC6 act	TRPC4 act	TRPC4 block	TRPC6 inhibitor
CCOc1cc(/C=C(\C#N)C(=O)Nc2cccc(C(=O)O)c2)ccc1OCc1ccccc1Cl	i	i	i	i	i
COCCn1c(SCc2ccccc2F)nc2ccccc2c1=O	i	i	i	-6*	i
S=c1[nH]nc(-c2cccs2)n1/N=C/c1c(Cl)cccc1Cl	i	i	i	i	i
CC(COc1ccccc1Cc1ccccc1)N1CCCCC1 (configuration not stated)	i	11.8*	67*	i	i
O=C(NNC(=S)NC(=O)c1ccco1)c1ccc(F)cc1	i	i	67*	i	i
COC(=O)c1ccccc1NC(=O)CN1CCCCC1	i	i	i	i	i
OCc1cn(-c2ccccc2)nc1-c1ccc(-c2nn(-c3ccccc3)cc2CO)cc1	i	i	i	i	i
Cc1ccccc1NC(=O)C1CCN(S(=O)(=O)c2cccc3nonc23)CC1	i	i	i	i	i
COc1cc(CCCN2C(N)=NC[C@@H]2Cc2ccccc2)cc(OC)c1OC	i	i	i	i	i
COc1ccc(CNCCc2ccc([N+](=O)[O-])cc2)c(OC)c1OC	i	i	81*	i	i
COc1ccc(C2C(C(C)=O)=C(O)C(=O)N2c2ccc(Br)cc2)cc1 (configuration not stated)	i	i	i	-5*	i
CCc1cc(OCCN(C)C)ccc1Cl	26*	i	100*	i	i
CN(Cc1ccccc1F)C(=O)c1ccccc1Sc1ccccc1C#N	i	i	i	i	i
CC(C)c1ccc(OCc2ccc(C(=O)NN3CCN(C)CC3)o2)cc1	i	i	i	i	i
S=C(NC1CCCC1)N1CCN(c2ncccn2)CC1	i	i	i	i	i
Cc1nn(C)c(Cl)c1CN1CCN(C2CCCC2)C(CCO)C1 (configuration not stated)	i	i	i	i	i
CN(C)c1ccc(NC(=O)CN2CCC(O)(c3ccccc3)CC2)cc1	i	i	i	i	i
COc1ccc(NC(=O)c2cccc(N3C(=O)C4CC=C(C)CC4C3=O)c2)c(OC)c1 (configuration not stated)	i	i	i	-6*	i
CCCN(CCC)CCNC(=S)Nc1ccc2nc3n(c(=O)c2c1)CCCCC3	i	i	88*	i	i
NCCNC(=O)c1c(NC(=O)c2ccccc2)sc2c1CCCC2	i	i	175*	i	i
Cc1ccc(C)c(S(=O)(=O)/N=C2\C=C(NS(=O)(=O)c3ccccc3)C(=O)c3ccccc32)c1	i	i	i	-7*	i
O=C(C[n+]1cccc2ccccc21)c1ccccc1	i	i	i	i	i
CCN(CC)CCn1c(C)nc2ccccc21	i	i	i	i	i
Cc1ccc(S(=O)(=O)N2CCC(C(=O)OCC(=O)N3CCCC3=O)CC2)cc1C	i	i	i	i	i
CCOC(=O)C[n+]1c(C)ccc2c1CCC2	i	i	i	i	i
SMILES	TRPC4 PAM	TRPC6 act	TRPC4 act	TRPC4 block	TRPC6 inhibitor
O=C(O)c1ccc(N/N=C/c2c[nH]c3ccccc23)cc1	i	i	i	i	-5.19*
COCCN(CCOC)C(=O)c1cc2sc3ccccc3c2s1	13*	i	i	i	i
O=[N+]([O-])c1ccc(/C=N/Nc2nc(N3CCCCCC3)nc(N3CCCCCC3)n2)o1	32*	i	i	i	i
Cc1ccc(N(Cc2ccccc2)C(=O)c2cc(S(=O)(=O)N3CCOCC3)ccc2Cl)cc1	10*	i	i	i	i
COc1cccc(C(=O)NCC(=O)NCc2cc(=O)n(C)c(=O)n2C)c1OC	i	i	i	i	i
Cc1ccc(OCCn2ccnc2)c([N+](=O)[O-])c1	i	i	i	i	i
